Type in all cases: functional
In experiment [1] the test system is Mycobacterium tuberculosis. Put plainly: Minimum inhibitory concentration required for antibacterial activity against Mycobacterium tuberculosis. The method, boiled down: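 Tube dilution in M-33 broth (yeast extract, tryptone, glucose, pH 7.0; 5 mL final volume). Test agent was diluted in phosphate buffer pH 7.4 and broth to a final 1–600 µg/mL. Inoculum was 3×10^5 CFU/mL prepared in Ringer's solution, incubated at 35 °C for 120 h. Clear tubes were subcultured (10 µL) on agar at 35 °C and examined under a microscope for growth.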

In a further experiment the test system is Escherichia coli. Put plainly: Minimum inhibitory concentration required for antibacterial activity against Escherichia coli. In outline:
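Broth tube dilution in nutrient broth; stock in sulfoxide solvent, diluted in phosphate buffer pH 7.4 and culture broth to final 1–600 µg/mL. Inoculum in Ringer's solution, 3×10^5 CFU/mL; 35 °C for 24 h. Tubes without visible growth subcultured (10 µL) onto agar plates at 35 °C, growth checked by microscope.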

The next experiment concerns Proteus vulgaris. The experiment can be described thus: Minimum inhibitory concentration required for antibacterial activity against Proteus vulgaris. The method, boiled down:
(§1)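 Broth tube dilution in nutrient broth (5 mL final volume). The compound was diluted in phosphate buffer pH 7.4 and culture broth to final concentrations of 1–600 µg/mL. Inoculum was adjusted to 3×10^5 CFU/mL in Ringer's solution, then incubated at 35 °C for 24 h. Tubes without visible growth were subcultured (10 µL) onto agar plates at 35 °C and checked microscopically for growth.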

For the next experiment, the system named is Thanatephorus cucumeris. The experiment can be described thus: Minimum fungicidal concentration required against Rhizoctonia solani. In outline: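 Tube assay in molten M2 agar (g/L: yeast extract 5.00, NaCl 10.00, KH2PO4 0.10, MgSO4·7H2O 0.05, dextrose 10.00, agar 15.0, pH 7.1). Stock in sulfoxide solvent, diluted in phosphate buffer pH 7.4 and culture broth; final 1–600 µg/mL. Spore suspension in Ringer's solution, 3×10^5 CFU/mL; 35 °C, 48 h. MFC = lowest concentration killing 95% of inoculum.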

For another experiment, the system named is Bacillus subtilis. Put plainly: Minimum inhibitory concentration required for antibacterial activity against Bacillus subtilis. The method, boiled down: as §1

Each structure is given as a SMILES string. Values after ≈ are worked out from the molar mass of the structure shown.

In the case of `CCCCOC(=O)c1ccncc1` [ISONICOTINIC ACID BUTYL ESTER], the MIC is 280 µg/mL (≈ 1560 µM) in experiment [1], 500 µg/mL (≈ 2790 µM) in the experiment on Escherichia coli, 500 µg/mL (≈ 2790 µM) in the experiment on Proteus vulgaris and 600 µg/mL (≈ 3350 µM) with Bacillus subtilis. In the experiment on Thanatephorus cucumeris, this compound had a minimal fungicidal concentration (MFC) of 600 µg/mL (≈ 3350 µM).

On to `CCCCCCCCCCCCCCCCCCOC(=O)c1ccncc1` [ISONICOTINIC ACID OCTADECYL ESTER], for which the MIC in experiment [1] stood at 320 µg/mL (≈ 852 µM); against Escherichia coli, 56 µg/mL (≈ 149 µM); against Proteus vulgaris, 500 µg/mL (≈ 1330 µM); in the experiment on Bacillus subtilis, 600 µg/mL (≈ 1600 µM). In addition, the minimum fungicidal concentration (MFC) against Thanatephorus cucumeris worked out at 600 µg/mL (≈ 1600 µM).

For the compound `CCCCCOC(=O)c1ccncc1` [ISONICOTINIC ACID PENTYL ESTER], the MIC in experiment [1] was determined as 10 µg/mL (≈ 51.7 µM); against Escherichia coli, 20 µg/mL (≈ 103 µM); with Proteus vulgaris, 14 µg/mL (≈ 72.4 µM); against Bacillus subtilis, 20 µg/mL (≈ 103 µM). For the same compound, in the experiment on Thanatephorus cucumeris, the minimum fungicidal concentration (MFC) is 14 µg/mL (≈ 72.4 µM).

Regarding `CCCCCCOC(=O)c1ccncc1` [ISONICOTINIC ACID HEXYL ESTER], the minimum inhibitory concentration (MIC) amounted to 24 µg/mL (≈ 116 µM) in experiment [1], 35 µg/mL (≈ 169 µM) in the experiment on Escherichia coli, 36 µg/mL (≈ 174 µM) against Proteus vulgaris and 50 µg/mL (≈ 241 µM) in the experiment with Bacillus subtilis. This compound registered an MFC in the experiment with Thanatephorus cucumeris of 44 µg/mL (≈ 212 µM).

Take `CCCCCCCOC(=O)c1ccncc1` [ISONICOTINIC ACID HEPTYL ESTER]: the minimal inhibitory concentration (MIC) amounted to 16 µg/mL (≈ 72.3 µM) in experiment [1], 16 µg/mL (≈ 72.3 µM) against Escherichia coli, 16 µg/mL (≈ 72.3 µM) in the experiment with Proteus vulgaris and 24 µg/mL (≈ 108 µM) against Bacillus subtilis. This compound gave an MFC against Thanatephorus cucumeris of 15 µg/mL (≈ 67.8 µM).

For the compound `CCCCCCCCOC(=O)c1ccncc1` [ISONICOTINIC ACID OCTYL ESTER], the MIC in experiment [1] is 8 µg/mL (≈ 34 µM); with Escherichia coli it was 12 µg/mL (≈ 51 µM); against Proteus vulgaris, 6 µg/mL (≈ 25.5 µM); in the experiment with Bacillus subtilis, 16 µg/mL (≈ 68 µM). For the same compound, in the experiment on Thanatephorus cucumeris, the minimum fungicidal concentration (MFC) is 18 µg/mL (≈ 76.5 µM).

In the case of `CCCCC[C@H](C)COC(=O)c1ccncc1` [(S)-2-METHYLHEPTYL ISONICOTINATE], the minimal inhibitory concentration (MIC) came out at 14 µg/mL (≈ 59.5 µM) in experiment [1], 40 µg/mL (≈ 170 µM) in the experiment with Escherichia coli, 14 µg/mL (≈ 59.5 µM) against Proteus vulgaris and 20 µg/mL (≈ 85 µM) against Bacillus subtilis. The compound also displayed a minimum fungicidal concentration (MFC) with Thanatephorus cucumeris of 32 µg/mL (≈ 136 µM).

For the compound `CCCCC[C@@H](C)COC(=O)c1ccncc1` [ISONICOTINIC ACID 2-METHYL-HEPTYL ESTER], the minimal inhibitory concentration (MIC) in experiment [1] was determined as 10 µg/mL (≈ 42.5 µM); against Escherichia coli it was 30 µg/mL (≈ 127 µM); with Proteus vulgaris, 6 µg/mL (≈ 25.5 µM); against Bacillus subtilis, 16 µg/mL (≈ 68 µM). Also, the minimum fungicidal concentration (MFC) in the experiment on Thanatephorus cucumeris worked out at 24 µg/mL (≈ 102 µM).

As usually defined, the MIC is the smallest concentration in the dilution series that meets the test's criterion for growth inhibition. A lower MIC goes with a more susceptible organism. Broadly, the MFC is the smallest concentration meeting the test's criterion for killing the fungus. A lower MFC goes with more potent killing.

These data come from ChEMBL document CHEMBL1147480, “Synthesis, absolute stereochemistry and molecular design of the new antifungal and antibacterial antibiotic produced by Streptomyces sp.201” (2004).
